Assay [1] concerns the target T1, Adenosine receptor A1 (Homo sapiens, UniProt P30542).
T1 sequence (P30542 whole entry): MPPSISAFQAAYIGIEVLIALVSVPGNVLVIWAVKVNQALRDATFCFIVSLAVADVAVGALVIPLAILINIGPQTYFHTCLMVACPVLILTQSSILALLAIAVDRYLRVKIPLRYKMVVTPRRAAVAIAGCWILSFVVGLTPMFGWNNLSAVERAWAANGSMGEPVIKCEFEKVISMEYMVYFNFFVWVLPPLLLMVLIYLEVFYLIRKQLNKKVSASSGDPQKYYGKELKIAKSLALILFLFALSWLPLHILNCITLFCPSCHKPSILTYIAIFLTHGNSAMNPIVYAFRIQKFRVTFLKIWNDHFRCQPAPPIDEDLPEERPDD
Briefly: Displacement of [3H]CCPA from human adenosine receptor A1 expressed in CHO cell membranes incubated for 90 mins by radioligand competition assay. More on the design: species or system Cell membrane.

The target of assay [2] is T2, Adenosine receptor A1 (Rattus norvegicus, UniProt P25099).
T2 sequence (P25099 whole entry): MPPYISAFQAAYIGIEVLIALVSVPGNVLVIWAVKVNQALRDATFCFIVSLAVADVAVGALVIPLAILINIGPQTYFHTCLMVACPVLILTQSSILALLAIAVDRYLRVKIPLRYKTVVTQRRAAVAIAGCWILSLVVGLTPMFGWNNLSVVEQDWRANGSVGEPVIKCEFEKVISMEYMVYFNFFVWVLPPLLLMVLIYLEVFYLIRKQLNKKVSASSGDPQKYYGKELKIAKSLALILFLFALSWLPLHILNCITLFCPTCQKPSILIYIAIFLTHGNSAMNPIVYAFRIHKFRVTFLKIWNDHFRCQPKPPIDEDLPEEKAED
Description: Displacement of [3H]CCPA from adenosine receptor A1 in rat brain cortex membranes incubated for 90 mins by radioligand competition assay. The class given is cell membranes, Cell membrane.

Assay [3] has as its target T3, Adenosine receptor A2a (Homo sapiens, UniProt P29274). Briefly: Displacement of [3H]MSX2 from human adenosine receptor A2A expressed in HEK293 cell membranes incubated for 30 mins by radioligand competition assay. On the set-up: species or system Cell membrane.
In assay [4] the target is Adenosine receptor A2a (Rattus norvegicus, UniProt P30543). Briefly: Displacement of [3H]MSX2 from adenosine receptor A2A in rat brain striatum membranes incubated for 30 mins by radioligand competition assay. Type of assay: cell membranes, Cell membrane.
In another assay the target is T4, Adenosine receptor A2b (Homo sapiens, UniProt P29275).
T4 sequence (P29275 whole entry): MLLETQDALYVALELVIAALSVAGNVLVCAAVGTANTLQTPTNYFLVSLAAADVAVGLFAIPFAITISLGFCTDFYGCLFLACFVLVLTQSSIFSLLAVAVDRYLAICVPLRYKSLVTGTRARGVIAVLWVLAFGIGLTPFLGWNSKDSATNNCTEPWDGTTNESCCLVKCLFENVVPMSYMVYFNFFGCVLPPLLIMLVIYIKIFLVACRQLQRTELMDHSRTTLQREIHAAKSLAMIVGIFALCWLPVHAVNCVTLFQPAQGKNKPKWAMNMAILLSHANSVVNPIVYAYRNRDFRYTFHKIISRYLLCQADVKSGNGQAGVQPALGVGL
Description: Displacement of [3H]PSB-603 from human adenosine receptor A2B expressed in CHO cell membranes incubated for 75 mins by radioligand competition assay. More on the design: species or system Cell membrane.

For assay [5], the target named is T5, Adenosine receptor A3 (Homo sapiens, UniProt P0DMS8).
T5 sequence (P0DMS8 whole entry): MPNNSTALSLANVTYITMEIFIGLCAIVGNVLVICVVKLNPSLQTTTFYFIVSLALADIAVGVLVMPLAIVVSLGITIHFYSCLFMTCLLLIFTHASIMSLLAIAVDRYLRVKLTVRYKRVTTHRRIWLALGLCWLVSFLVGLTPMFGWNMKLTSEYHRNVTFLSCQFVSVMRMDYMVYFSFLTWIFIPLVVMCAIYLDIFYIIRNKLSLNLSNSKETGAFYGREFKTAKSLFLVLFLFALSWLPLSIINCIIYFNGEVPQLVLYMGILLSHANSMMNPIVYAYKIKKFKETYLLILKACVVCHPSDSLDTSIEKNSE
Description: Displacement of [3H]PSB-11 from human adenosine receptor A3 expressed in CHO cell membranes incubated for 60 mins by radioligand competition assay. On the set-up: species or system Cell membrane.

Assay [6] has as its target T6, Adenosine receptor A3 (Homo sapiens) (UniProt P0DMS8).
T6 sequence (whole entry): T5 sequence (P0DMS8 whole entry)
Description: Displacement of [3H]PSB-11 from human adenosine receptor A3 expressed in CHO cell membranes at 0.1 uM incubated for 60 mins by radioligand competition assay. Conditions: Cell membrane, dose 1 µM, in the assay text read “1 uM” for “0.1 uM”. Summed up:
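CHO membranes expressing human A3, [3H]PSB-11 0.5 nM. Nonspecific binding defined by 100 µM R-PIA. Adenosine deaminase preincubation 20 min, then 60 min at rt in 50 mM Tris-HCl pH 7.4 with 2.5% DMSO. Filtered on GF/B, scintillation counted.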

Assay [7] concerns the target Adenosine receptor A2a (Rattus norvegicus) (UniProt P30543). Description: Displacement of [3H]MSX2 from adenosine receptor A2A in rat brain striatum membranes at 0.1 uM incubated for 30 mins by radioligand competition assay relative to control. The following applies: Cell membrane. Summed up: (§1)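 A2A binding, [3H]MSX-2 1.0 nM. Membranes: rat brain striatum, or HEK293 cells expressing human A2A. Adenosine deaminase preincubation 20 min, then 30 min at rt in 50 mM Tris-HCl pH 7.4 with 2.5% DMSO. Nonspecific binding defined by 50 µM NECA. GF/B filtration, scintillation counting. Single-concentration percent inhibition, ≥3 experiments in duplicate or triplicate.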

Assay [8] deals with T3, Adenosine receptor A2a. Description: Displacement of [3H]MSX2 from human adenosine receptor A2A expressed in HEK293 cell membranes at 0.1 uM incubated for 30 mins by radioligand competition assay relative to control. The following applies: Cell membrane, in the assay text read “at 1 uM” for “at 0.1 uM”. Summed up: as §1
For assay [9], the target named is T7, Adenosine receptor A2b (Homo sapiens) (UniProt P29275).
T7 sequence (whole entry): T4 sequence (P29275 whole entry)
Description: Displacement of [3H]PSB-603 from human adenosine receptor A2B expressed in CHO cell membranes at 0.1 uM incubated for 75 mins by radioligand competition assay relative to control. Conditions: Cell membrane. The procedure, abridged:
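CHO membranes expressing human or rat A2B, [3H]PSB-603 0.3 nM. Nonspecific binding defined by 10 µM DPCPX. Preincubated 20 min with adenosine deaminase, then 75 min at rt in Tris-HCl pH 7.4 with 2.5% DMSO. Filters washed with ice-cold 50 mM Tris-HCl containing 0.1% BSA; scintillation counting.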

Assay [10] concerns the target T8, Adenosine receptor A1 (Rattus norvegicus) (UniProt P25099).
T8 sequence (whole entry): T2 sequence (P25099 whole entry)
Description: Displacement of [3H]CCPA from adenosine receptor A1 in rat brain cortex membranes at 0.1 uM incubated for 90 mins by radioligand competition assay. The following applies: Cell membrane, filed as antagonist. Summed up: (§2)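 A1 competition binding with [3H]CCPA, 0.5 nM. Membranes: CHO cells expressing human A1, or rat brain cortex. Membranes preincubated 20 min with adenosine deaminase (2 U/mL per mg protein). Incubation 90 min at rt in 50 mM Tris-HCl pH 7.4 with 2.5% final DMSO. Nonspecific binding defined by 10 µM 2-chloroadenosine. GF/B filtration, scintillation counting.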

Assay [11] deals with T9, Adenosine receptor A3 (Rattus norvegicus, UniProt P28647).
T9 sequence (P28647 whole entry): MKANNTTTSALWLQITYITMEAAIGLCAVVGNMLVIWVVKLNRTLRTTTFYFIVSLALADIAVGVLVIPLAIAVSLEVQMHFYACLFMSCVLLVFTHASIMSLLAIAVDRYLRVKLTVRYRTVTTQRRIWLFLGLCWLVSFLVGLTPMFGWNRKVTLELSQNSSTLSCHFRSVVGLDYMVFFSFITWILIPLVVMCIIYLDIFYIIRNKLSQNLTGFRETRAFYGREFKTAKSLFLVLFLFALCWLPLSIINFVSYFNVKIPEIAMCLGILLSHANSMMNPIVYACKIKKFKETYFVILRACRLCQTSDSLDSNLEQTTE
Description: Displacement of [3H]NECA from rat adenosine receptor A3 expressed in CHO cell membranes incubated for 60 mins by radioligand competition assay. On the set-up: species or system Cell membrane.

Assay [12] addresses T10, Adenosine receptor A3 (Rattus norvegicus) (UniProt P28647).
T10 sequence (whole entry): T9 sequence (P28647 whole entry)
Briefly: Displacement of [3H]NECA from rat adenosine receptor A3 expressed in CHO cell membranes at 0.1 uM incubated for 60 mins by radioligand competition assay relative to control. The following applies: Cell membrane. Summed up:
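CHO membranes expressing rat A3, [3H]NECA 10 nM. Nonspecific binding defined by 100 µM R-PIA. Preincubated 20 min with adenosine deaminase, then 60 min at rt in 50 mM Tris-HCl pH 7.4 with 2.5% DMSO. GF/B filtration, scintillation counting.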

In assay [13] the target is T2, Adenosine receptor A1. Briefly: Displacement of [3H]DPCPX from rat brain cortical membrane A1AR in absence of GTP by scintillation counting analysis. Type of assay: cell membranes, Cortex, Cell membrane.
The target of assay [14] is T2, Adenosine receptor A1. Briefly: Displacement of [3H]DPCPX from rat brain cortical membrane A1AR in presence of 100 uM of GTP by scintillation counting analysis. The class given is cell membranes, Cortex, Cell membrane.
Assay [15] concerns the target T2, Adenosine receptor A1. Briefly: Displacement of [3H]CCPA from rat adenosine receptor A1 by radioligand competition assay. Summed up: as §2
Assay [16] deals with T2, Adenosine receptor A1. Description: Displacement of [3H]DPCPX from rat adenosine receptor A1 by radioligand competition assay. The procedure, abridged:
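Rat brain cortical membranes, [3H]DPCPX 0.4 nM. Nonspecific binding defined by 10 μM DPCPX. Curves run with and without 100 μM GTP. Incubation 90 min at rt in 50 mM Tris-HCl pH 7.4, after 20 min adenosine deaminase preincubation. Filtration, then scintillation counting. GTP shift is the IC50 with GTP divided by the IC50 without GTP.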

Adenosine receptor A2a (Rattus norvegicus), sequence (P30543 whole entry): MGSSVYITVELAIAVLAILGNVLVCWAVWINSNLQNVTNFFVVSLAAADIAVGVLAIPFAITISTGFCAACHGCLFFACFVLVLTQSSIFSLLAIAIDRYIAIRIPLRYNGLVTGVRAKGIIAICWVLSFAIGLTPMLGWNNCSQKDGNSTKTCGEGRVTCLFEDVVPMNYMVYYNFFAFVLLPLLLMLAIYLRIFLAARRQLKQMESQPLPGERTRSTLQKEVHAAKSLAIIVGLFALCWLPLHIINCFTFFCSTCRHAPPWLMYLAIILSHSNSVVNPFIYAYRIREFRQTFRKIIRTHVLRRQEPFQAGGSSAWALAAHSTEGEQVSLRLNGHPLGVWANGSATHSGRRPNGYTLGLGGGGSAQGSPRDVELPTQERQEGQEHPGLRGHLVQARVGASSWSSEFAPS
Adenosine receptor A2a (Rattus norvegicus, UniProt P30543), sequence (P30543 whole entry): as above
T3 sequence (P29274 whole entry): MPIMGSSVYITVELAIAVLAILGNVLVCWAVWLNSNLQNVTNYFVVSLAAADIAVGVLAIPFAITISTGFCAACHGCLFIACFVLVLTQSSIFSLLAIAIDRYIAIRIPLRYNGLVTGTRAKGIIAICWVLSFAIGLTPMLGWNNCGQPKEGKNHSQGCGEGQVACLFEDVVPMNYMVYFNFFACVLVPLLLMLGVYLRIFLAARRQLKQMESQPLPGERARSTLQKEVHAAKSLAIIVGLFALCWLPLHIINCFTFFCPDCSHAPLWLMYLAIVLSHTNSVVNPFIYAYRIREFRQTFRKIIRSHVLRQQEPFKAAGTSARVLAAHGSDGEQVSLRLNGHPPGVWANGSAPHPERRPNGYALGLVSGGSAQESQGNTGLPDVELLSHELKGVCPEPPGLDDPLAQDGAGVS

As for `COc1ccc(C(=O)Nc2nc(-c3ccccc3)c(C(=O)c3ccc(OC)cc3)s2)cc1`, the Ki at Adenosine receptor A1 [1] is 13.6 nM; at Adenosine receptor A1 [2], 1.77 nM; on Adenosine receptor A2a [3] it was more than 1000 nM; at Adenosine receptor A2a [4], more than 1000 nM; on Adenosine receptor A2b, more than 100 nM; at Adenosine receptor A3 [5] it was more than 1000 nM. In addition, the inhibition in assay [6] is 37%; in assay [7], 16%.
As to `COc1ccc(C(=O)Nc2nc(-c3ccccc3)c(C(=O)c3ccc(F)cc3F)s2)cc1`, the Ki on Adenosine receptor A1 [1] is more than 1000 nM; at Adenosine receptor A2a [3], more than 1000 nM; on Adenosine receptor A2a [4], more than 1000 nM; at Adenosine receptor A2b, more than 100 nM; at Adenosine receptor A3 [5] it was more than 1000 nM. The inhibition on Adenosine receptor A2a [8] was found to be 14%; in assay [9], 0%; in assay [6], 24%; in assay [10], 54%; in assay [7] it was 16%.
`O=C(Nc1nc(-c2ccccc2)c(-c2nc3ccccc3c(=O)n2-c2ccc(Cl)cc2)s1)c1ccccc1`: the Ki is more than 1000 nM on Adenosine receptor A1 [1]; more than 1000 nM at Adenosine receptor A1 [2]; more than 1000 nM on Adenosine receptor A2a [3]; more than 1000 nM at Adenosine receptor A2a [4]; more than 100 nM on Adenosine receptor A2b; 83.3 nM at Adenosine receptor A3 [5]. On Adenosine receptor A3 [11], this compound had a Ki of more than 10000 nM. The inhibition in assay [9] was 12%; in assay [10], 16%; in assay [7], 7%; in assay [12] it was 22%.
Consider `Cc1ccc(C(=O)c2sc(NC(=O)c3ccco3)nc2-c2ccccc2)cc1`, for which the Ki at Adenosine receptor A1 [1] is 7.57 nM; on Adenosine receptor A1 [2] it was 0.348 nM; on Adenosine receptor A2a [3], more than 1000 nM; on Adenosine receptor A2a [4] it was 1210 nM; on Adenosine receptor A2b, more than 100 nM; at Adenosine receptor A3 [5], 42.2 nM. For the same compound, the Ki was determined as 0.348 nM at Adenosine receptor A1 [15] and 0.0628 nM at Adenosine receptor A1 [16]. In addition, the inhibition in assay [9] stood at 2%. Also, the IC50 came out at 0.067 nM on Adenosine receptor A1 [13] and 0.084 nM at Adenosine receptor A1 [14].

The record behind these values is ChEMBL document CHEMBL4680130, “Substituted 4-phenylthiazoles: Development of potent and selective A, A and dual A/A adenosine receptor antagonists” (Eur J Med Chem, 2020).
